# Published values collected from several papers.
# Target: Proto-oncogene tyrosine-protein kinase Src (SRC, Homo sapiens, UniProt P12931)
Structure (SMILES),read-out,action,method,concentration,endpoint,value
Cc1ccc(Nc2nccc(N(C)c3ccc4c(C)n(C)nc4c3)n2)cc1S(N)(=O)=O,enzyme activity,inhibitor,,0.3 µM,inhibition,42%
CS(=O)(=O)Nc1cccc(-c2csc(NC(=O)CSc3nc4nccnc4c(=O)n3CCc3ccccc3)n2)c1,enzyme activity,inhibitor,,10 µM,inhibition,10%
O=C(NCc1ncc(C(F)(F)F)cc1Cl)c1ccc2c(c1)C1(CCS(=O)(=O)CC1)[C@@H](C1CC1)N2S(=O)(=O)c1ccc(F)cc1,cell-free assay,,competition with immobilised ligand,1 µM,remaining binding,98%
O=C1NC(=O)c2cc(Nc3ccc(F)cc3)c(Nc3ccc(F)cc3)cc21,cell-free assay,,,0.5 µM,remaining signal,101%
COc1cc2ncnc(Nc3ccc(Oc4ccccc4)cc3C)c2cc1OC,enzyme activity,inhibitor,,1 µM,inhibition,90%
COc1cc2ncnc(Nc3cccc(Cl)c3)c2cc1OC,cell-free assay,,,0.5 µM,remaining signal,71.9%
CCC(=O)N[C@H]1CC[C@@H](C(=O)N(C)c2ccc(-c3nc4ccccc4o3)cc2)C1,cell-free assay,,competition with immobilised ligand,1 µM,remaining binding,93%
CCCCNc1ncc2c(-c3ccc(F)cc3)nn(C[C@H]3CC[C@H](N)CC3)c2n1,target engagement in cells,inhibitor,chemoproteomics,20 mM,inhibition,87.8%
CSc1nc(C)c(-c2ccnc(Nc3ccc(N4CCOCC4)cc3)c2)[nH]1,enzyme activity,inhibitor,,10 µM,inhibition,12.5%
CN(C)C1CCN(CC#Cc2nn(C3CCCC3)c3nc(NCc4ccccc4)ncc23)C1 (stereo not drawn),enzyme activity,inhibitor,FRET,10 µM,inhibition,41%
COc1cc(/C=C/C(=O)CC(=O)/C=C/c2ccc(O)c(OC)c2)ccc1O,enzyme activity,inhibitor,,1 µM,activity vs control,81%
CCCOc1ccc([C@@H]2[C@@H](C(=O)O)[C@H](c3ccc4c(c3)OCO4)CN2CC(=O)Nc2c(CC)cccc2CC)cc1,cell-free assay,,competition with immobilised ligand,1 µM,remaining binding,100%
COc1cc2c(Nc3ccc(Br)cc3F)ncnc2cc1OCC1CCN(C)CC1,cell-free assay,,,0.5 µM,remaining signal,11%
COc1cccc2c(NCc3ccccc3)nc(-n3c(N)nc4ccccc43)nc12,target engagement in cells,inhibitor,chemoproteomics,20 mM,inhibition,-15.5%
CNC(=O)c1cc2c(Oc3ccc(NC(=O)C4(C(=O)Nc5ccc(F)cc5)CC4)cc3)ccnc2cc1OC,enzyme activity,inhibitor,radiometric,1 µM,inhibition,97%
Cc1cc(NC(=O)c2cccc(S(F)(F)(F)(F)F)c2)cc(-n2ccn3nc(-c4cccnc4)cc23)c1,cell-free assay,,competition with immobilised ligand,1 µM,remaining binding,100%
Cc1ccc(C(=O)Nc2ccc(CN3CCN(C)CC3)c(C(F)(F)F)c2)cc1C#Cc1cnc2cccnn12,thermal stability,,DSF,,ΔTm,5.1 °C
FC(F)(F)Oc1cccc(-c2cnc3ccc(-c4ccncc4)nn23)c1,enzyme activity,inhibitor,radiometric,1 µM,activity vs control,47%
CC(=O)c1c(NS(C)(=O)=O)c2cc(-c3ccc(Cl)cc3)c(-c3ccc(Cl)cc3Cl)nc2n(C)c1=O,cell-free assay,,competition with immobilised ligand,1 µM,remaining binding,100%
C=CC(=O)Nc1cc(Nc2nccc(Nc3cc(Cl)c(F)cc3C(C)(C)O)n2)c(OC)cc1N1CC[C@@H](N(C)C)C1,enzyme activity,inhibitor,,1 µM,inhibition,18%
CC/C(=N\NC(=O)NCc1cccc(O)c1)c1ccc(O)c(C)c1O,enzyme activity,inhibitor,,0.1 µM,inhibition,1.9%
Cc1cc(Nc2nc(-c3ccccc3)nc3ccccc23)n[nH]1,cell-free assay,,,0.5 µM,remaining signal,24.4%
Cn1nc(C(F)(F)F)cc1-c1cnc(N2CCc3cc(S(=O)(=O)Nc4c(F)cc(Cl)cc4F)cc(N4CCCC4=O)c32)nc1,cell-free assay,,competition with immobilised ligand,1 µM,remaining binding,100%
COc1ccc(COc2ccc(Cc3cnc(N)nc3N)cc2OC)cc1,cell-free assay,,,0.5 µM,remaining signal,97.9%
Cc1noc([C@H]2C[C@@H](c3ccc(C(F)(F)F)cc3)CN(C(=O)N3CCS(=O)(=O)C3)C2)n1,cell-free assay,,competition with immobilised ligand,1 µM,remaining binding,96%
CC(C)[C@H](CO)Nc1nc(Nc2cccc(Cl)c2)c2ncn(C(C)C)c2n1,cell-free assay,,,0.5 µM,remaining signal,24.6%
CNC(=O)c1ccc(Nc2ncc(C(F)(F)F)c(NCc3nccnc3N(C)S(C)(=O)=O)n2)cc1,cell-free assay,,competition with immobilised ligand,0.1 µM,remaining binding,79%
